The list is not random: actives were taken first. Their share in the collection is about 12%.
Wee1 stabilizer: blocks degradation of human Wee1 kinase; HeLa Luc-Wee1K328M stability, luciferase luminescence; 100% = proteasome inhibitor MG132 effect; reporter increase, % at 5 µM; 220,000 compounds, 1.2% hits;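 active = activation above the mean of all tested compounds plus 3 SD, set per screening run, cut at about 8.8% in these data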;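 also: cells exposed to compound for 20 h before luminescence read; 0% = DMSO alone and 100% = MG132 at 30 µM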
Target sequence (P30291 whole entry K328M): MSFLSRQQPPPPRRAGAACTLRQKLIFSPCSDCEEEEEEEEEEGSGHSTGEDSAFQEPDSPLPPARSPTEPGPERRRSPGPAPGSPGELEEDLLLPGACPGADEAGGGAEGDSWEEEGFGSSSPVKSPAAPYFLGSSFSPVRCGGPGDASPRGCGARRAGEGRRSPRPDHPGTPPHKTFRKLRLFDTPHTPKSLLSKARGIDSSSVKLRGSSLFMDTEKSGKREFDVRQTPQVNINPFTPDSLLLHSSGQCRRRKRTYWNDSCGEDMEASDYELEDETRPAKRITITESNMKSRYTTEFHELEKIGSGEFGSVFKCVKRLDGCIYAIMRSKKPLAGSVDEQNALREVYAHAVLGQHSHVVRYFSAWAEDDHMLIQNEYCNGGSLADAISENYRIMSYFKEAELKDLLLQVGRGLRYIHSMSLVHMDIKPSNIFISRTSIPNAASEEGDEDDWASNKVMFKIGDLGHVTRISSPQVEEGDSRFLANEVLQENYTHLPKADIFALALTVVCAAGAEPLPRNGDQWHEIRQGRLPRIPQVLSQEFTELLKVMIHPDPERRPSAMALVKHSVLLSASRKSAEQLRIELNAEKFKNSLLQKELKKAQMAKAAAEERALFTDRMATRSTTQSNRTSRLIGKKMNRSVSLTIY
CHOP inh: blocks CHOP induction under ER stress. CHO-K1 CHOP-promoter luciferase, tunicamycin-induced, 15-18 h. 220,000 compounds, 3.8% hits. inhibition, % at 10 µM;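 active = compounds that reduced the stress-induced luciferase reporter signal by more than about 70% of percent inhibition, limit read from the data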;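 also: 0% = tunicamycin plus vehicle and 100% = wells without tunicamycin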
Lmaj promast: inhibitors of Leishmania major promastigote growth; AID 1063; Leishmania major promastigotes, resazurin fluorescence viability; inhibition, % at 10 µM; 200,000 compounds, 9% hits;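 also: promastigotes grown with compound for 44 hours at 28 °C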
Rad51 HR inh: blocks human Rad51 in homologous recombination. hRad51 DNA strand exchange, fluorescence dequenching. inhibition, % at 10 µM. 200,000 compounds, 0.085% hits;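 active = inhibition above 40% at the single screening dose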;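 also: 0% = DMSO control wells and 100% = blanks with heterologous ssDNA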
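System: human Rad51 nucleoprotein filaments preassembled on unlabelled ssDNA. Reagent: labelled 47-mer dsDNA for strand exchange. Schedule: 30-min compound preincubation and 15-min exchange, both room temperature. Measured by: FRET fluorescence dequenching, excitation 485 nm, emission 520 nm. Read-out: Fluorescence-based percent inhibition, control- and blank-normalised. Benchmarks: plate controls and plate blanks.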
PKD1 kinase inh: blocks activity of human protein kinase D1; PKD1 kinase fluorescence polarization assay; inhibition, % (concentration not given with the values); 200,000 compounds, 0.056% hits; AID 797
Arbovirus anti: blocks arbovirus infection; arbovirus infection cell-based antiviral screen; inhibition, % at 10 µM; 200,000 compounds, 0.37% hits; in the data active = inhibition above about 30%
Numbers without * were called inactive. Rule as the data show it, unless noted: active = inhibition above about 50%; inactive = the rest.

For CN1CCN(Cc2ccc(Br)s2)CC1 the results were Wee1 stabilizer -2, CHOP inh -2, Lmaj promast 70*, Rad51 HR inh -7, PKD1 kinase inh -9 and Arbovirus anti 3.
N=c1sccn1Cc1ccc(Cl)cc1Cl was read as Wee1 stabilizer 4, CHOP inh -2, Lmaj promast 66*, Rad51 HR inh -6, PKD1 kinase inh 5 and Arbovirus anti 2.
Screening O=C(c1ccco1)c1cn(Cc2ccc(Cl)cc2)c2ccccc12 returned Wee1 stabilizer -2, CHOP inh 51, Lmaj promast 80*, Rad51 HR inh -9, PKD1 kinase inh -9 and Arbovirus anti 12.
For COC(=O)C1=C(c2cccc(OC)c2OC)C[C@@H]2CC[C@H]1N2C(=O)NCC1CC1 the results were Rad51 HR inh -4.
For CN(C)CC1CSCCC1(O)c1cccc(Cl)c1 (centres undefined) the results were Wee1 stabilizer 0, CHOP inh -2, Lmaj promast -5, Rad51 HR inh -2, PKD1 kinase inh -7 and Arbovirus anti -5.
Screening CCC(C)(C)n1nnnc1C(c1cccs1)N1CC=C(c2ccc(F)cc2)CC1 (centres undefined) returned Wee1 stabilizer -5, CHOP inh -14, Lmaj promast 2, Rad51 HR inh 1, PKD1 kinase inh -2 and Arbovirus anti 8.
`O=C1NC(=O)N(Cc2ccccc2)C(=O)/C1=C\C=C\c1ccco1` gave Wee1 stabilizer 5, CHOP inh 91*, Lmaj promast 77*, Rad51 HR inh -51, PKD1 kinase inh 3 and Arbovirus anti 1.
Screening COc1ccccc1C1C([N+](=O)[O-])=C(N)Oc2c1c(=O)oc1ccccc21 (centres undefined) returned Wee1 stabilizer -2, CHOP inh 5 and Rad51 HR inh -16.
Screening Cc1sc2c(c1C)C(c1ccc(C(C)(C)C)cc1)=NCC(=O)N2CC(=O)Nc1nccs1 returned Wee1 stabilizer 0, CHOP inh 84*, Lmaj promast 49, Rad51 HR inh -4, PKD1 kinase inh -10 and Arbovirus anti -15.
`Cc1cc([N+](=O)[O-])c(Cl)cc1NC(=O)C(C)C` gave Wee1 stabilizer 0, CHOP inh 49, Lmaj promast 58*, Rad51 HR inh 0, PKD1 kinase inh -7 and Arbovirus anti 7.
`CN(C)c1ccc(/C=C/C=C2/C(=O)NC(=O)N(c3ccccc3)C2=O)cc1` gave Wee1 stabilizer -2, CHOP inh 84*, Lmaj promast 96*, Rad51 HR inh -19, PKD1 kinase inh -8 and Arbovirus anti -31.
Screening CCOP(=S)(OCC)SCC(=O)NC(C(=O)O)C(C)C (centres undefined) returned Wee1 stabilizer 2, CHOP inh 11, Lmaj promast -7, Rad51 HR inh 4, PKD1 kinase inh -3 and Arbovirus anti 4.
Oc1ccc2c3c1O[C@H]1c4oc5ccccc5c4C[C@@]4(O)[C@@H](C2)N(CC2CC2)CC[C@]314 was read as CHOP inh 20 and Rad51 HR inh 4.
For CN1CCN(c2ccc([N+](=O)[O-])c(Sc3nncn3C)c2)CC1 the results were Wee1 stabilizer 1, CHOP inh -3, Lmaj promast -5, Rad51 HR inh -1, PKD1 kinase inh -2 and Arbovirus anti 8.
COc1ccccc1N1CCN(Cc2ccc(Br)s2)CC1 was read as Wee1 stabilizer 0, CHOP inh 59, Lmaj promast -11, Rad51 HR inh -5, PKD1 kinase inh -4 and Arbovirus anti 8.
Screening S=P(NC1CCCCC1)(N1CC1)N1CC1 returned Wee1 stabilizer -3, CHOP inh 15 and Rad51 HR inh -5.
Screening O=C1CC[C@@]2(O)C3Cc4ccc(O)c5c4C2(CCN3CC2CC2)[C@H]1O5 (some centres undefined) returned CHOP inh -29.
`O=C(c1ccc(N2CC3CC(C2)c2cccc(=O)n2C3)c([N+](=O)[O-])c1)N1CCCC1` (centres undefined) gave Wee1 stabilizer 2, CHOP inh 11, Lmaj promast -3, Rad51 HR inh -11, PKD1 kinase inh -4 and Arbovirus anti 11.
Screening Fc1ccc2c(c1)nnn2C1CCN(Cc2ccccc2)CC1 returned Wee1 stabilizer -1, CHOP inh -14, Lmaj promast 75*, Rad51 HR inh -4, PKD1 kinase inh -1 and Arbovirus anti -1.
For Fc1ccc2c(c1)nnn2C1CCN(Cc2nnnn2CCc2ccccc2)CC1 the results were Wee1 stabilizer 1, CHOP inh 27, Lmaj promast 4, Rad51 HR inh -5, PKD1 kinase inh 3 and Arbovirus anti 6.
Screening O=C1NC(=O)N(CCc2ccc(F)cc2)C(=O)/C1=C\C=C\c1ccccc1 returned Wee1 stabilizer -3, CHOP inh 73*, Lmaj promast 100*, Rad51 HR inh 6, PKD1 kinase inh 0 and Arbovirus anti -31.
`COc1cc2c(cc1OC)CN(c1ccc([N+](=O)[O-])c(C(F)(F)F)c1)CC2` gave Wee1 stabilizer -4, CHOP inh 26, Lmaj promast 66*, Rad51 HR inh 5, PKD1 kinase inh -6 and Arbovirus anti -10.
CC(C)c1cccc(C(C)C)c1OCCn1ccnc1 was read as Wee1 stabilizer -1, CHOP inh 39, Lmaj promast 94*, Rad51 HR inh 2, PKD1 kinase inh 4 and Arbovirus anti 5.
C=CCN1C(=O)NC(=O)/C(=C/C=C/c2ccccc2)C1=O was read as Wee1 stabilizer 3, CHOP inh 15, Lmaj promast 100*, Rad51 HR inh -24, PKD1 kinase inh 4 and Arbovirus anti 3.
COc1ccccc1OCCCn1cc(C(=O)c2ccco2)c2ccccc21 was read as Wee1 stabilizer -1, CHOP inh 13, Lmaj promast 9, Rad51 HR inh -2, PKD1 kinase inh -5 and Arbovirus anti 14.
`CCCCn1c(O)c(C(C)=NC(Cc2c[nH]c3ccccc23)C(=O)OC)c(=O)[nH]c1=O` (centres undefined) gave Wee1 stabilizer 1, CHOP inh 3, Lmaj promast 99*, Rad51 HR inh -3, PKD1 kinase inh -3 and Arbovirus anti 10.
`O=C(O)c1sc2cc(Cl)ccc2c1Cl` gave Wee1 stabilizer -1 and CHOP inh 16.
`Fc1ccc(C2=CCN(C(c3cccs3)c3nnnn3CCc3ccccc3)CC2)cc1` (centres undefined) gave Wee1 stabilizer -3, CHOP inh 24, Lmaj promast 100*, Rad51 HR inh 0, PKD1 kinase inh 2 and Arbovirus anti -2.
For Cc1sc2c(c1C)C(c1cccs1)=NCC(=O)N2CC(=O)NCc1cccs1 the results were Wee1 stabilizer -4, CHOP inh 25, Lmaj promast 16, Rad51 HR inh -8, PKD1 kinase inh -15 and Arbovirus anti 1.
CCCCn1c(O)c(C(C)=Nc2ccc(OCC)cc2)c(=O)[nH]c1=O was read as Wee1 stabilizer -2, CHOP inh 95*, Lmaj promast 20, Rad51 HR inh 2, PKD1 kinase inh -2 and Arbovirus anti -4.

Assay outcomes as filed in PubChem BioAssay.
